# Data reported in PMC2818757 (Peptides, 2009).
# Ends that are not written are not given here.
# What was measured:
# [1] = tested on: NCI-H69 cells; test: Phospholipase C / [3H]IP stimulation in SCLC cells NCI-H69; type: cell-based, human; conditions: 0.1 uM peptide alone, 37C, 60 min, mean ± SEM, at least 4 experiments
# [2] = tested on: NCI-N417 cells; test: Phospholipase C / [3H]IP stimulation in SCLC cells NCI-N417; type: cell-based, human; conditions: 0.1 uM peptide alone, 37C, 60 min, mean ± SEM, at least 4 experiments
# How it was run: (§1)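 SCLC suspension cells (1 × 10^6 cells/ml) were labelled 24 h at 37C with myo-[2-3H]inositol in RPMI with 2% FBS. Cells were washed, held 10 min in PBS pH 7.0 with 20 mM LiCl, then resuspended in HEPES pH 7.4 buffer with LiCl, EGTA, glucose and BSA. Peptide exposure was 60 min at 37C, stopped with ice-cold HCl/methanol. Total [3H]IP was eluted from anion-exchange resin and counted by scintillation; values are expressed as experimental/control.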
# [3] = tested on: NCI-H209 cells; test: Phospholipase C / [3H]IP stimulation in SCLC cells NCI-H209; type: cell-based, human; conditions: 0.1 uM peptide alone, 37C, 60 min, mean ± SEM, at least 4 experiments
# [4] = tested on: NCI-N592 cells; test: Phospholipase C / [3H]IP stimulation in SCLC cells NCI-N592; type: cell-based, human; conditions: 0.1 uM peptide alone, 37C, 60 min, mean ± SEM, at least 4 experiments
# How it was run: as §1
# [5] = tested on: Antiserum 8684; test: GRP18-27gly #8684 RIA cross-reactivity; type: binding, rabbit; conditions: 125I-labeled GRP-gly tracer; GRP18-27gly standard
Compound,"Phospholipase C activity, Experimental/control [1]","Phospholipase C activity, Experimental/control [2]","Phospholipase C activity, Experimental/control [3]","Phospholipase C activity, Experimental/control [4]",cross-reactivity with antiserum 8684 [5]
"CSCC[C@H](NC(=O)[C@H](CC(C)C)NC(=O)[C@H](Cc1c[nH]cn1)NC(=O)CNC(=O)[C@@H](NC(=O)[C@H](C)NC(=O)[C@H](Cc1c[nH]c2ccccc12)NC(=O)[C@H](Cc1c[nH]cn1)NC(=O)[C@H](CC(N)=O)NC(=O)CNC(=O)[C@H](CCCNC(=N)N)NC(=O)[C@@H]1CCCN1C(=O)[C@H](Cc1ccc(O)cc1)NC(=O)[C@H](CCSC)NC(=O)[C@H](CCCCN)NC(=O)[C@@H](NC(=O)[C@H](CC(C)C)NC(=O)[C@@H](NC(=O)[C@@H](NC(=O)CNC(=O)CNC(=O)CNC(=O)[C@H](C)NC(=O)[C@@H]1CCCN1C(=O)[C@H](CC(C)C)NC(=O)[C@@H]1CCCN1C(=O)[C@@H](N)C(C)C)[C@@H](C)O)C(C)C)[C@@H](C)O)C(C)C)C(N)=O [GRP, gastrin releasing peptide]",1.23±0.07,1.03±0.01,1.11±0.04,1.03±0.04,–
"GRP1-27: amidated form of gastrin releasing peptide 1-27 (VPLPAGGGTVLTKMYPRGNHWAVGHLM-NH2; UniProt P07492 24-50, looked up)",–,–,–,–,60%
GRP18-27: amidated GRP18-27; differs from bombesin by a Gln to His substitution at position 20,–,–,–,–,60%
"[D-Phe^6, β-Ala^11, Phe^13, Nle^14] Bn(6-14)",1.31±0.04,3.14±0.34,1.17±0.03,1.05±0.04,–
bombesin,–,–,–,–,less than 1%
